{"source": "ChEMBL document CHEMBL3244396", "about": "“Synthesis and antileukemic activity of 5-substituted 2,3-dihydro-6,7-bis(hydroxymethyl)-1H-pyrrolizine diesters” (J Med Chem, 1977)", "key": {"[1]": {"assay": "Cytotoxicity against human 9KB cells treated as ethanol solution", "assay_type": "functional", "details": "read-out: ED50 (the source's name)", "procedure,_shortened": "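Compound applied as an ethanol solution; activity read out as ED50 under the general screening protocol.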"}, "L1210 [2]": {"test_system": "L1210", "assay": "Antileukemic activity against mouse L1210 cells allografted in female BDF1 mouse assessed as change in body weight at 50 mg/kg, ip administered daily for 9 days as Klucel suspension starting 24 hrs after tumor inoculation", "assay_type": "functional", "details": "route intraperitoneal", "procedure,_shortened": "(§1)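 Ascitic fluid carrying L1210 cells was inoculated ip. Compound was given ip as a Klucel (hydroxypropylcellulose) suspension in nine daily doses, starting 24 h after inoculation. Body-weight difference (treated minus control) was recorded on day 5. Survival was scored as %T/C of mean survival time.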"}, "L1210 [3]": {"test_system": "L1210", "assay": "Antileukemic activity against mouse L1210 cells allografted in female BDF1 mouse assessed as change in body weight at 100 mg/kg, ip administered daily for 9 days as Klucel suspension starting 24 hrs after tumor inoculation", "assay_type": "functional", "details": "route intraperitoneal", "procedure,_shortened": "as §1"}, "L1210 [4]": {"test_system": "L1210", "assay": "Antileukemic activity against mouse L1210 cells allografted in female BDF1 mouse assessed as change in body weight at 200 mg/kg, ip administered daily for 9 days as Klucel suspension starting 24 hrs after tumor inoculation", "assay_type": "functional", "details": "route intraperitoneal", "procedure,_shortened": "as §1"}, "L1210 [5]": {"test_system": "L1210", "assay": "Antileukemic activity against mouse L1210 cells allografted in female BDF1 mouse assessed as host mean survival time at 200 mg/kg, ip administered daily for 9 days as Klucel suspension starting 24 hrs after tumor inoculation relative to control", "assay_type": "functional", "details": "route intraperitoneal", "procedure,_shortened": "(§2)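 L1210 leukemia given as an ascitic fluid cell inoculum, ip, to mice of the strain and sex in each line. Test material was given ip for nine daily doses starting 24 h after inoculation, in a Klucel (hydroxypropylcellulose) suspension. Read-out is mean survival time as %T/C versus controls, with >125 taken as significant.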"}, "L1210 [6]": {"test_system": "L1210", "assay": "Antileukemic activity against mouse L1210 cells allografted in female BDF1 mouse assessed as host mean survival time at 100 mg/kg, ip administered daily for 9 days as Klucel suspension starting 24 hrs after tumor inoculation relative to control", "assay_type": "functional", "details": "route intraperitoneal", "procedure,_shortened": "as §2"}, "L1210 [7]": {"test_system": "L1210", "assay": "Antileukemic activity against mouse L1210 cells allografted in female BDF1 mouse assessed as host mean survival time at 50 mg/kg, ip administered daily for 9 days as Klucel suspension starting 24 hrs after tumor inoculation relative to control", "assay_type": "functional", "details": "route intraperitoneal", "procedure,_shortened": "as §2"}, "Mus musculus [8]": {"test_system": "Mus musculus", "assay": "Toxicity in female BDF1 mouse allografted with mouse L1210 cells assessed as animal survival at 200 mg/kg, ip administered daily for 9 days as Klucel suspension starting 24 hrs after tumor inoculation measured on fifth day", "assay_type": "organism-based", "parameters": "dose 200 mg/kg, route intraperitoneal", "details": "in vivo", "procedure,_shortened": "(§3)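 L1210 leukemia passaged as ascitic fluid and inoculated ip. Test agent given ip as a Klucel (hydroxypropylcellulose) suspension, nine daily doses starting 24 h after tumor inoculation. Acute toxicity read as toxicity-day survivors per group (out of 6), recorded on day 5. Animal weight difference T − C was also recorded. Follows NCI screening protocols.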"}, "Mus musculus [9]": {"test_system": "Mus musculus", "assay": "Toxicity in female BDF1 mouse allografted with mouse L1210 cells assessed as animal survival at 50 mg/kg, ip administered daily for 9 days as Klucel suspension starting 24 hrs after tumor inoculation measured on fifth day", "assay_type": "organism-based", "parameters": "dose 50 mg/kg, route intraperitoneal", "details": "in vivo", "procedure,_shortened": "as §3"}, "P388 [10]": {"test_system": "P388", "assay": "Antitumor activity against mouse P388 cells allografted in female CDF1 mouse assessed as disease cures by measuring 30-days host survival at 25 mg/kg, ip administered daily for 9 days as Klucel suspension starting 24 hrs after tumor inoculation relative to control", "assay_type": "functional", "details": "route intraperitoneal", "procedure,_shortened": "(§4)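 P388 leukemia given as an ascitic fluid cell inoculum, ip, to mice of the strain and sex in each line. Nine daily ip doses were given in a Klucel (hydroxypropylcellulose) suspension, starting 24 h after inoculation. Read-out is median survival time as %T/C, with >125 taken as significant; a \"cure\" means 30-day survival.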"}, "P388 [11]": {"test_system": "P388", "assay": "Antitumor activity against mouse P388 cells allografted in female CDF1 mouse assessed as disease cures by measuring 30-days host survival at 12.5 mg/kg, ip administered daily for 9 days as Klucel suspension starting 24 hrs after tumor inoculation relative to control", "assay_type": "functional", "details": "route intraperitoneal", "procedure,_shortened": "as §4"}, "Mus musculus [12]": {"test_system": "Mus musculus", "assay": "Toxicity in female CDF1 mouse allografted with mouse P388 cells assessed as animal survival at 100 mg/kg, ip administered daily for 9 days as Klucel suspension starting 24 hrs after tumor inoculation", "assay_type": "organism-based", "parameters": "dose 100 mg/kg, route intraperitoneal", "details": "in vivo", "procedure,_shortened": "(§5)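 P-388 leukemia ascitic fluid inoculated ip. Compound given ip as a suspension in Klucel (hydroxypropylcellulose), once daily for nine doses beginning 24 h post-inoculation. Acute toxicity assessed as toxicity-day survivors per group. Survival was followed up to 30 days, with 30-day survival counted as \"cure\". Follows NCI screening protocols.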"}, "Mus musculus [13]": {"test_system": "Mus musculus", "assay": "Toxicity in female CDF1 mouse allografted with mouse P388 cells assessed as animal survival at 50 mg/kg, ip administered daily for 9 days as Klucel suspension starting 24 hrs after tumor inoculation", "assay_type": "organism-based", "parameters": "dose 50 mg/kg, route intraperitoneal", "details": "in vivo", "procedure,_shortened": "as §5"}, "Mus musculus [14]": {"test_system": "Mus musculus", "assay": "Toxicity in female CDF1 mouse allografted with mouse P388 cells assessed as animal survival at 25 mg/kg, ip administered daily for 9 days as Klucel suspension starting 24 hrs after tumor inoculation", "assay_type": "organism-based", "parameters": "dose 25 mg/kg, route intraperitoneal", "details": "in vivo", "procedure,_shortened": "as §5"}, "Mus musculus [15]": {"test_system": "Mus musculus", "assay": "Toxicity in female CDF1 mouse allografted with mouse P388 cells assessed as animal survival at 12.5 mg/kg, ip administered daily for 9 days as Klucel suspension starting 24 hrs after tumor inoculation", "assay_type": "organism-based", "parameters": "dose 12.5 mg/kg, route intraperitoneal", "details": "in vivo", "procedure,_shortened": "as §5"}, "P388 [16]": {"test_system": "P388", "assay": "Antitumor activity against mouse P388 cells allografted in female CDF1 mouse assessed as change in body weight at 12.5 mg/kg, ip administered daily for 9 days as Klucel suspension starting 24 hrs after tumor inoculation", "assay_type": "functional", "details": "route intraperitoneal", "procedure,_shortened": "(§6)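 Ascitic fluid carrying P388 cells was inoculated ip. Compound was given ip in nine daily doses, starting 24 h after inoculation, in Klucel (hydroxypropylcellulose) suspension or in saline with Tween-80. Body-weight difference (treated minus control) was recorded on day 5. Survival was scored as %T/C of median survival time, and 30-day survival counted as cure.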"}, "P388 [17]": {"test_system": "P388", "assay": "Antitumor activity against mouse P388 cells allografted in female CDF1 mouse assessed as change in body weight at 25 mg/kg, ip administered daily for 9 days as Klucel suspension starting 24 hrs after tumor inoculation", "assay_type": "functional", "details": "route intraperitoneal", "procedure,_shortened": "as §6"}, "P388 [18]": {"test_system": "P388", "assay": "Antitumor activity against mouse P388 cells allografted in female CDF1 mouse assessed as change in body weight at 50 mg/kg, ip administered daily for 9 days as Klucel suspension starting 24 hrs after tumor inoculation", "assay_type": "functional", "details": "route intraperitoneal", "procedure,_shortened": "as §6"}, "P388 [19]": {"test_system": "P388", "assay": "Antitumor activity against mouse P388 cells allografted in female CDF1 mouse assessed as change in body weight at 100 mg/kg, ip administered daily for 9 days as Klucel suspension starting 24 hrs after tumor inoculation", "assay_type": "functional", "details": "route intraperitoneal", "procedure,_shortened": "as §6"}, "P388 [20]": {"test_system": "P388", "assay": "Antitumor activity against mouse P388 cells allografted in female CDF1 mouse assessed as change in body weight at 200 mg/kg, ip administered daily for 9 days as Klucel suspension starting 24 hrs after tumor inoculation", "assay_type": "functional", "details": "route intraperitoneal", "procedure,_shortened": "as §6"}, "P388 [21]": {"test_system": "P388", "assay": "Antitumor activity against mouse P388 cells allografted in female CDF1 mouse assessed as disease cures by measuring 30-days host survival at 200 mg/kg, ip administered daily for 9 days as Klucel suspension starting 24 hrs after tumor inoculation relative to control", "assay_type": "functional", "details": "route intraperitoneal", "procedure,_shortened": "as §4"}, "P388 [22]": {"test_system": "P388", "assay": "Antitumor activity against mouse P388 cells allografted in female CDF1 mouse assessed as disease cures by measuring 30-days host survival at 100 mg/kg, ip administered daily for 9 days as Klucel suspension starting 24 hrs after tumor inoculation relative to control", "assay_type": "functional", "details": "route intraperitoneal", "procedure,_shortened": "as §4"}, "P388 [23]": {"test_system": "P388", "assay": "Antitumor activity against mouse P388 cells allografted in female CDF1 mouse assessed as disease cures by measuring 30-days host survival at 50 mg/kg, ip administered daily for 9 days as Klucel suspension starting 24 hrs after tumor inoculation relative to control", "assay_type": "functional", "details": "route intraperitoneal", "procedure,_shortened": "as §4"}}}
{"compound": "CNC(=O)OCc1c(COC(=O)NC)c(-c2ccc(OC)cc2)n2c1CCC2", "values": [{"measurement": "EC50", "setting": "[1]", "result": 21, "unit": "µg/mL"}, {"measurement": "Activity", "setting": "L1210 [2]", "result": -2.3, "unit": "g"}, {"measurement": "Activity", "setting": "L1210 [3]", "result": -4.8, "unit": "g"}, {"measurement": "Activity", "setting": "L1210 [4]", "result": -5, "unit": "g"}, {"measurement": "T/C", "setting": "L1210 [5]", "result": 98, "unit": "%"}, {"measurement": "T/C", "setting": "L1210 [6]", "result": 117, "unit": "%"}, {"measurement": "T/C", "setting": "L1210 [7]", "result": 109, "unit": "%"}, {"measurement": "Activity", "setting": "Mus musculus [8]", "result": "Non-toxic"}, {"measurement": "Activity", "setting": "Mus musculus [9]", "result": "Non-toxic"}, {"measurement": "T/C", "setting": "P388 [10]", "result": 132, "unit": "%"}, {"measurement": "T/C", "setting": "P388 [11]", "result": 132, "unit": "%"}, {"measurement": "Activity", "setting": "Mus musculus [12]", "result": "Non-toxic"}, {"measurement": "Activity", "setting": "Mus musculus [13]", "result": "Non-toxic"}, {"measurement": "Activity", "setting": "Mus musculus [14]", "result": "Non-toxic"}, {"measurement": "Activity", "setting": "Mus musculus [15]", "result": "Non-toxic"}, {"measurement": "Activity", "setting": "P388 [16]", "result": -3.2, "unit": "g"}, {"measurement": "Activity", "setting": "P388 [17]", "result": -3.3, "unit": "g"}, {"measurement": "Activity", "setting": "P388 [18]", "result": -4, "unit": "g"}, {"measurement": "Activity", "setting": "P388 [19]", "result": -3.7, "unit": "g"}, {"measurement": "Activity", "setting": "P388 [20]", "result": -3.6, "unit": "g"}, {"measurement": "T/C", "setting": "P388 [21]", "result": 55, "unit": "%"}, {"measurement": "T/C", "setting": "P388 [22]", "result": 129, "unit": "%"}, {"measurement": "T/C", "setting": "P388 [23]", "result": 131, "unit": "%"}]}
